High-throughput results (PubChem)
MT1-MMP act inh: blockers of MT1-MMP proenzyme processing, primary screen, HT1080 RFP-PRO-GFP cells, GFP/RFP fluorescence. Matrix metalloproteinase-14 (Homo sapiens), P50281. GFP/RFP ratio fluorescence, overnight; percent of plate control window, DMSO zero. GFP/RFP ratio change, % at 20 µM. 0.061% of 360,000 active. AID 651647, 2012;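 active = GFP/RFP ratio change of at least 30% with cell ATP level not reduced by more than half and red fluorescence within 50% of control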
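Test system: HT1080 cells expressing an RFP-PRO-GFP fluorescent reporter construct / Compound dosing: single-point 20 µM compound, 1% DMSO / Schedule: cells overnight before dosing, compound overnight, 37 °C, 5% CO2 / Evaluation: GFP/RFP fluorescence ratio / Control set: DMSO and RFP-L50D-GFP cell wells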
Neddylation inh: inhibitors of cullin neddylation, primary screen, biochemical, TR-FRET, uHTS, NAE and Ubc12; AID 651699, 2012; 0.58% of 360,000 active; calls only at 25 µM; in the data active = inhibition above about 36%
SKN-1 block: suppressors of acrylamide-induced Pgst-4::GFP reporter in worms, primary screen, SKN-1 inhibitor project, whole organism, uHTS, GFP/RFP fluorescence ratio, strain VP596 | C. elegans VP596 Pgst-4::GFP/RFP ratio, 24 h | inhibition, % at 21.8 µM | 0.49% of 360,000 active | AID 624304, 2012;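 active = interference check ratio from 0.5 to 1.5 plus GFP to RFP signal ratio inhibition reaching or exceeding a fixed threshold, cut at about 30% in these data, passing the limit was not always enough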
DDE Tn6 FP inh: inhibitors of Tn6 peptide binding to fibrin DD(E), primary screen, biochemical, fluorescence polarization, human fibrin, Tn6 probe; Fibrinogen beta chain (Homo sapiens), P02675; Fibrin DD(E) TRITC-Tn6 fluorescence polarization displacement; inhibition, % at 8.3 µM; 0.21% of 370,000 active;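 active = inhibition above a per-campaign cutoff: mean of compounds within control limits plus 3 SD, cut at about 15% in these data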
Target sequence (P02675 whole entry, looked up): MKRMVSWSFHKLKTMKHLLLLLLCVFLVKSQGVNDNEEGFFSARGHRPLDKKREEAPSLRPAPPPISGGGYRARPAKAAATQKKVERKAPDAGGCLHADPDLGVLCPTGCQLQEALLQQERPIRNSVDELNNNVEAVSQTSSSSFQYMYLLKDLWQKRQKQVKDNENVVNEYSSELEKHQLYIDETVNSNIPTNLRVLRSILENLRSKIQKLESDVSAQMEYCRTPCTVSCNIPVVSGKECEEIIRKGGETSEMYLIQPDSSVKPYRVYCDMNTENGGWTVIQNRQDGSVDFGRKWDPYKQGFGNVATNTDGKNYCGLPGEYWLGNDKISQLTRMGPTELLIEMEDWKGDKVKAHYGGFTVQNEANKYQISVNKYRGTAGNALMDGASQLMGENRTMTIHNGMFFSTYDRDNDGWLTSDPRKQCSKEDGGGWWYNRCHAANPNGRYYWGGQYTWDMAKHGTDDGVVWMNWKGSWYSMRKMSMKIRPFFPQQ
DDE Tn7 FP inh: inhibitors of Tn7 peptide binding to fibrin DD(E), primary screen, biochemical, fluorescence polarization, human fibrin, Tn7 probe; FP displacement of FITC-Tn7 peptide from fibrin DD(E); 0% = median of compound wells per plate; AID 720508, 2013; 0.13% of 370,000 active; Fibrinogen beta chain (Homo sapiens), P02675; inhibition, % at 8.3 µM;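 active = inhibition above the mean of compounds falling within the control limits plus 3 SD of them, cut at about 14% in these data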
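Test system – human fibrin DD(E) · Times – 10 min preincubation, 3 h with tracer, room temperature · Detection – fluorescence polarization of the labelled Tn7 tracer · Measure – percent inhibition normalized to high-control wells · Benchmarks – high control wells with 10 µM unlabelled Aha-Tn7 peptide (full inhibition) · Repeats – singlicate testing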
KLK7 zymogen act: proKLK7 zymogen activators, primary screen, biochemical, fluorescence intensity. activation, % at 7 µM. purified proKLK7, EDANS-DABCYL substrate fluorescence; 100% is mature enzyme control, 0% vehicle. 0.9% of 370,000 active;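 active = activation above the mean of all tested compounds plus 3 SD, computed per campaign excluding outliers beyond control limits, cut at about 13% in these data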
Target sequence (P49862 whole entry, looked up): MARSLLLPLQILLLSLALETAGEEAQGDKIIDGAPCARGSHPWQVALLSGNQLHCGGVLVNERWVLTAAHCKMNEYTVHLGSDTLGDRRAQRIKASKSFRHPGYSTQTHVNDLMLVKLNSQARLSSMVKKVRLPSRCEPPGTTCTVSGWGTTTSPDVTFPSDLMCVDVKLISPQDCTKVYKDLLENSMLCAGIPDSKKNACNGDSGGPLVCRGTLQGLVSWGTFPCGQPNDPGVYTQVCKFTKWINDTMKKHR
KLK7 act conf: proKLK7 zymogen activators, confirmation, biochemical, fluorescence intensity, triplicate; shares compounds with KLK7 zymogen act; purified proKLK7, EDANS-DABCYL substrate fluorescence; scaled: vehicle 0, mature enzyme 100; activation, % at 7 µM; 68% of 3,200 active;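 active = activation, as change over the incubation, above the mean of all tested compounds plus 3 SD, cut at about 13% in these data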
EDANS-DABCYL int: EDANS-DABCYL substrate optical interference, artefact control for kallikrein-7 zymogen activator project, biochemical, fluorescence intensity, high throughput. no enzyme, 4 h; solvent 0%, active enzyme control 100%. shares compounds with KLK7 zymogen act. AID 686952, 2013. activation, % at 7 µM. 80% of 3,200 active;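 active = activation above the all-compound mean plus 3 SD, ignoring values outside control-based bounds, cut at about 4.8% in these data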;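 note: value is the 4 h activation minus the activation read at time zero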
EDANS interf: counter-screen for kallikrein-7 activators: EDANS-DABCYL interference, dose response; shares compounds with KLK7 zymogen act; EDANS-DABCYL peptide fluorescence interference, no enzyme; EC50, µM; 20% of 250 active;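 active = compounds that raise the fluorescence signal in this interference counterscreen, with EC50 at or below 10 µM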;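 note: intact quenched peptide substrate alone read at 355 nm excitation and 520 nm emission; signal is fluorescence gain from T0 to T4 after four hours at room temperature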
A number is an active result. Rows were chosen to be rich in hits. Some 2.2% of all compounds tested hit in one or more screens of this group.

How did COc1ccc(-c2cc(=O)c3ccc(O)cc3o2)cc1OC do in these assays?
MT1-MMP act inh: inactive; SKN-1 block: inactive; DDE Tn6 FP inh: inactive; DDE Tn7 FP inh: inactive; KLK7 zymogen act: 120.6; KLK7 act conf: 41.7; EDANS-DABCYL int: 45.9

Results for COc1ccc(NC(=S)N2CCN(CCN=CC3=C(O)CC(c4ccccc4)CC3=O)CC2)cc1 (stereo not drawn) ?
MT1-MMP act inh: inactive; Neddylation inh: inactive; SKN-1 block: inactive; DDE Tn6 FP inh: inactive; DDE Tn7 FP inh: inactive; KLK7 zymogen act: inactive

What do the screens show for `CC(=O)c1cccc(NC(=O)COC(=O)c2ccc(S(C)(=O)=O)c([N+](=O)[O-])c2)c1`?
MT1-MMP act inh: inactive; Neddylation inh: inactive; SKN-1 block: inactive; DDE Tn6 FP inh: inactive; DDE Tn7 FP inh: inactive; KLK7 zymogen act: inactive

How did O=c1c2cc(N3CCOCC3)ccc2[nH]c(=S)n1CC1CCCO1 (stereo not drawn) do in these assays?
MT1-MMP act inh: inactive; SKN-1 block: inactive; DDE Tn6 FP inh: inactive; DDE Tn7 FP inh: inactive; KLK7 zymogen act: 32; KLK7 act conf: inactive; EDANS-DABCYL int: 4.7

How did CCCCNC(=O)Nc1ccon1 do in these assays?
MT1-MMP act inh: inactive; Neddylation inh: inactive; SKN-1 block: inactive; DDE Tn6 FP inh: inactive; DDE Tn7 FP inh: inactive; KLK7 zymogen act: inactive

How did COC(=O)CC(C(=O)Nc1cc(C(=O)OC)cc(C(=O)OC)c1)N1CCN(C)CC1 (stereo not drawn) do in these assays?
MT1-MMP act inh: inactive; Neddylation inh: inactive; SKN-1 block: inactive; DDE Tn6 FP inh: inactive; DDE Tn7 FP inh: inactive; KLK7 zymogen act: inactive

Results for O=C(O)C(CCCCN1C(=O)c2ccccc2C1=O)N1C(=O)c2ccccc2C1=O (stereo not drawn) ?
MT1-MMP act inh: inactive; Neddylation inh: inactive; SKN-1 block: inactive; DDE Tn6 FP inh: inactive; DDE Tn7 FP inh: inactive; KLK7 zymogen act: inactive

How did CC1CC(=O)N(C)c2ccc([N+](=O)[O-])cc2N1 (stereo not drawn) do in these assays?
MT1-MMP act inh: inactive; Neddylation inh: inactive; SKN-1 block: inactive; DDE Tn6 FP inh: inactive; DDE Tn7 FP inh: inactive; KLK7 zymogen act: inactive

Results for O=C1OC(Cc2ccncc2)C(O)=C1C1=NCCCN1 (stereo not drawn) ?
MT1-MMP act inh: inactive; Neddylation inh: inactive; SKN-1 block: inactive; DDE Tn6 FP inh: inactive; DDE Tn7 FP inh: inactive; KLK7 zymogen act: inactive

How did O=C(CSc1nc2ccccc2c(=O)n1-c1ccc(SC(F)F)cc1)Nc1ccc(N2CCOCC2)cc1 do in these assays?
MT1-MMP act inh: inactive; Neddylation inh: inactive; SKN-1 block: inactive; DDE Tn6 FP inh: inactive; DDE Tn7 FP inh: inactive; KLK7 zymogen act: inactive

How did O=C(NCC1CCCO1)c1coc2nc3ccccc3nc12 (stereo not drawn) do in these assays?
MT1-MMP act inh: inactive; Neddylation inh: inactive; SKN-1 block: inactive; DDE Tn6 FP inh: inactive; DDE Tn7 FP inh: inactive; KLK7 zymogen act: 79.8; KLK7 act conf: 308.2; EDANS-DABCYL int: 292.6

How did COc1ccc2nc(N3CCC(O)CC3)c(C#N)cc2c1 do in these assays?
MT1-MMP act inh: inactive; SKN-1 block: inactive; DDE Tn6 FP inh: inactive; DDE Tn7 FP inh: inactive; KLK7 zymogen act: 16; KLK7 act conf: 61; EDANS-DABCYL int: 72

What do the screens show for `CCOCCCn1c(=NC(=O)c2ccco2)c(C(=O)OCC)cc2c(=O)n3cccc(C)c3nc21`?
MT1-MMP act inh: inactive; SKN-1 block: inactive; DDE Tn6 FP inh: inactive; DDE Tn7 FP inh: inactive; KLK7 zymogen act: 39; KLK7 act conf: 23; EDANS-DABCYL int: 9.2; EDANS interf: inactive

How did COc1ccc(-c2cc(C(F)(F)F)n3nc(C(=O)NCCCn4ccnc4)cc3n2)cc1 do in these assays?
MT1-MMP act inh: inactive; SKN-1 block: inactive; DDE Tn6 FP inh: inactive; DDE Tn7 FP inh: inactive; KLK7 zymogen act: 57.4; KLK7 act conf: inactive; EDANS-DABCYL int: inactive

How did COc1ccc2cc(C(=O)C3CCCN(C(=O)c4cccnc4)C3)ccc2c1 (stereo not drawn) do in these assays?
MT1-MMP act inh: inactive; SKN-1 block: inactive; DDE Tn6 FP inh: inactive; DDE Tn7 FP inh: inactive; KLK7 zymogen act: 22.4; KLK7 act conf: 57.2; EDANS-DABCYL int: 46.7; EDANS interf: inactive

Results for Cc1ccc(NC(=O)COc2ccccc2)cc1Cl ?
MT1-MMP act inh: inactive; Neddylation inh: inactive; SKN-1 block: inactive

What do the screens show for `COc1ccc(COc2cc(-c3cccc(OC)c3)nc3ccc(NC(C)=O)cc23)cc1`?
MT1-MMP act inh: inactive; Neddylation inh: inactive; SKN-1 block: inactive; DDE Tn6 FP inh: inactive; DDE Tn7 FP inh: inactive; KLK7 zymogen act: 17.9; KLK7 act conf: inactive; EDANS-DABCYL int: inactive

What do the screens show for `O=C(c1cc2c(=O)n3ccccc3nc2s1)N1CCOCC1`?
MT1-MMP act inh: inactive; SKN-1 block: inactive; DDE Tn6 FP inh: inactive; DDE Tn7 FP inh: inactive; KLK7 zymogen act: 17; KLK7 act conf: 68; EDANS-DABCYL int: 68

How did CCOC1=C2[C@@H](CN(S(=O)(=O)c3ccc(C)cc3)[C@H]2c2ccccc2Cl)[C@H]2C(=O)N(C(C)(C)C)C(=O)[C@H]2C1 do in these assays?
MT1-MMP act inh: inactive; Neddylation inh: inactive; SKN-1 block: inactive; DDE Tn6 FP inh: inactive; DDE Tn7 FP inh: inactive; KLK7 zymogen act: inactive

What do the screens show for `CC(=O)Oc1ccc2c3c(c(=O)oc2c1)CCCC3`?
MT1-MMP act inh: inactive; SKN-1 block: inactive; DDE Tn6 FP inh: inactive; DDE Tn7 FP inh: inactive; KLK7 zymogen act: 495; KLK7 act conf: 688; EDANS-DABCYL int: 685

How did COc1cc([N+](=O)[O-])ccc1NC(=O)C[n+]1ccccc1C do in these assays?
MT1-MMP act inh: inactive; Neddylation inh: inactive; SKN-1 block: inactive; DDE Tn6 FP inh: inactive; DDE Tn7 FP inh: inactive; KLK7 zymogen act: inactive

What do the screens show for `CC[C@]12c3[nH]c4cc(-c5ccco5)ccc4c3CCN1C(=O)[C@@H](CC(=O)NCc1ccc(OC)c(OC)c1)C[C@@H]2C(=O)N1CCN(C(=O)C2CC2)CC1`?
MT1-MMP act inh: inactive; SKN-1 block: inactive; DDE Tn6 FP inh: inactive; DDE Tn7 FP inh: inactive; KLK7 zymogen act: 122.2; KLK7 act conf: 72.2; EDANS-DABCYL int: 83.6
